The source made the active and inactive calls. The rule behind the calls is not given here. Where a SMILES comes first, the peptide text is derived from it. Bridges are numbered along the chain shown (N, C = ends). Roman numbers before positions name the chains, in order. [ ]: non-standard residue; d: D form. The star is where a group is joined. 5TAMRA = CN(C)c1ccc2c(c1)Oc1cc(N(C)C)ccc1C21OC(=O)c2cc(C(=O)*)ccc21; Cha = N[C@@H](CC1CCCCC1)C(=O)O

A short description of data set [1]: Drug localization in mitochondria of human HeLa cells at EC50 incubated for 3 hrs by fluorescence based assay. In kind it is ADME.
Data set [2] in a line: Drug uptake in CCCP-damaged mitochondria of human HeLa cells at 100 nM incubated for 3 hrs by MitoTracker probe based assay. It is filed as ADME. The settings on record: 0.1 µM. A digest of the protocol:
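HeLa cells given TAMRA-labelled peptide 100 nM for 3 h with MitoTracker staining; mitochondria damaged with 20 μM CCCP (30 min) or by CCCP during time-lapse confocal imaging. Red/green Pearson r calculated.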

A short description of data set [3]: Drug uptake in mitochondria of human HeLa cells transfected with Drp1-eGFP at 100 nM incubated for 3 hrs by confocal microscopy. Conditions: 0.1 µM. In kind it is ADME.
The subject of data set [4] is HeLa. As to the kind of experiment: Cytoprotective activity against CCCP-induced cell death in human HeLa cells assessed as increase in cell survival measured for 4 hrs by fluorescence based analysis. In kind it is functional.
Data set [5] relates to HeLa. Kind of data set: Induction of CCCP-reduced ATP production in human HeLa cells incubated for 3 hrs followed by CCCP addition measured after 1 hr by luminescence based analysis. It is filed as functional, cell-based. The settings on record: dose 5-20 nM, time 4.0 hrs. A digest of the protocol:
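Cellular ATP measured by luminescence with an ATP detection kit after peptide pretreatment.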

The subject of data set [6] is HeLa. As to the kind of experiment: Induction of H2O2-reduced mitochondrial membrane potential in human HeLa cells incubated for 3 hrs followed by H2O2 addition for 1 hr by fluorescence based analysis. In kind it is functional, cell-based. Conditions: dose 10-30 nM, time 4.0 hrs. A digest of the protocol: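 HeLa cells given peptide 3 h then 1 mM H2O2 for 1 h; TMRE 600 nM for 15 min, washed, fluorescence read in HBSS at 37 °C (Ex/Em 525/575 nm).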

A short description of data set [7]: Drug uptake in human HeLa cells at 100 nM incubated for 3 hrs in presence of M-beta-CD by FACS analysis. It is filed as ADME, cell-based. The settings on record: 0.1 µM. In outline:
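HeLa cells pretreated 30 min with the endocytosis inhibitor (methyl-β-cyclodextrin for cholesterol depletion), then given 100 nM TAMRA-labelled peptide for 3 h and analysed by FACS.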
(Flow cytometry measures light scatter and fluorescence of single cells or particles in a stream.)

Data set [8] is described as follows: Drug localization in endosomes of human HeLa cells expressing endosome markers at 100 nM incubated for 3 hrs by GFP based analysis. It is filed as ADME, subcellular. The settings on record: 0.1 µM. A digest of the protocol:
(§1)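 HeLa cells expressing early-endosome GFP marker (16 h) given TAMRA-labelled peptide 100 nM for 3 h plus LysoTracker 50 nM; confocal imaging with Pearson correlation.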

Data set [9] can be described thus: Drug localization in lysosomes of human HeLa cells expressing endosome markers at 100 nM incubated for 3 hrs by LysoTracker probe based analysis. It is filed as ADME, subcellular, Lysosome. Conditions: 0.1 µM. A digest of the protocol:
as §1

Data set [10] can be described thus: Drug localization in lysosomes of human HeLa cells at 100 nM incubated for 3 hrs in presence of CCCP by NAO probe based analysis. Conditions: 0.1 µM. In kind it is ADME, subcellular, Lysosome. A digest of the protocol:
(§2)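 HeLa cells given TAMRA-labelled peptide 100 nM for 3 h and cardiolipin stained with NAO (100 nM, 1 h), with or without 20 μM CCCP for 30 min; LysoTracker 50 nM. Confocal images, Pearson r from five independent images (63×) per condition.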

Data set [11] is described as follows: Drug localization in cytosol of human HeLa cells at 100 nM incubated for 3 hrs in presence of CCCP by NAO probe based analysis. It is filed as ADME, subcellular. The settings on record: 0.1 µM. In outline: as §2
For data set [12], the system named is Epithelial cell. Kind of data set: Induction of antimycin A-reduced ATP production in human tubular epithelial cells at 10 to 20 nM incubated for 3 hrs followed by antimycin A addition by fluorescene based analysis. In kind it is functional. Conditions: dose 10-20 nM.
The subject of data set [13] is Epithelial cell. As to the kind of experiment: Reversal of H2O2-induced mitochondrial dysfunction in human tubular epithelial cells assessed as increase in OCR level measured for 40 to 60 mins by Seahorse assay. In kind it is functional, cell-based. The settings on record: dose 10-50 nM, time 40-60 min. In outline:
(§3)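 hTECs were exposed to H2O2 with peptide at 10 or 50 nM (n = 6 per group), then run on a Seahorse XFe96. OCR was read after sequential 2 μM oligomycin, 1 μM FCCP, and 0.5 μM rotenone/antimycin A. ECAR was read after 10 mM glucose, 1 μM oligomycin and 50 mM 2-DG. Glycolytic proton efflux rate was taken as glycoATP production rate.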

In data set [14] the test system is Epithelial cell. Kind of data set: Reversal of H2O2-induced mitochondrial dysfunction in human tubular epithelial cells assessed as increase in ECAR level measured for 40 to 60 mins by Seahorse assay. Conditions: dose 10-50 nM, time 40-60 min. It is filed as functional, cell-based. A digest of the protocol:
as §3

Data set [15] concerns Mus musculus. As to the kind of experiment: Protection against colistin-induced nephrotoxicity in C57BL/6 mouse model assessed as reduction in blood BUN level at 1 mg/kg, ip administered once every other day measured upto 7 days. It is filed as functional, organism-based. Conditions: time <= 7.0 day. In outline:
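Male C57BL/6 mice, 7 weeks: colistin 20 mg/kg sc daily for 7 days, peptide 1 mg/kg ip every other day, n = 5 per group. BUN by autoanalyzer and creatinine by modified Jaffe reaction after 7 days; mean ± SEM.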

Data set [16] deals with Mus musculus. As to the kind of experiment: Protection against colistin-induced nephrotoxicity in C57BL/6 mouse model assessed as reduction in acute tubular necrosis at 1 mg/kg, ip administered once every other day measured after 7 days by […] analysis. It is filed as functional, organism-based. Conditions: time 7.0 day. A digest of the protocol:
(§4)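 Male C57BL/6 mice, 7 weeks: colistin 20 mg/kg sc daily for 7 days, peptide 1 mg/kg ip once every other day, n = 5 per group. Day-7 kidney sections, citrate antigen retrieval, immunohistochemistry with HRP polymer secondary and hematoxylin counterstain; PAS and Masson's trichrome for damage.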

Data set [17] has as its system Mus musculus. As to the kind of experiment: Protection against colistin-induced nephrotoxicity in C57BL/6 mouse model assessed as reduction in 8-OHdG level at 1 mg/kg, ip administered once every other day measured after 7 days by IHC analysis. In kind it is functional, organism-based. The settings on record: time 7.0 day. A digest of the protocol: as §4
The subject of data set [18] is Mus musculus. Kind of data set: Protection against colistin-induced nephrotoxicity in C57BL/6 mouse model assessed as reduction in cyt C level at 1 mg/kg, ip administered once every other day measured after 7 days by IHC analysis. It is filed as functional, organism-based. The settings on record: time 7.0 day. A digest of the protocol:
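Seven-week-old male C57BL/6 mice got colistin 20 mg/kg SC daily for 7 days plus peptide 1 mg/kg intraperitoneally every other day; groups of n = 5 (control, colistin, colistin + peptide). Kidneys were taken at day 7. Cytochrome C was detected by immunohistochemistry (citrate antigen retrieval, HRP-polymer detection, hematoxylin counterstain). Sections were also stained with PAS and Masson's trichrome to score histologic damage and fibrosis.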

Data set [19] concerns Mus musculus. As to the kind of experiment: Protection against colistin-induced nephrotoxicity in C57BL/6 mouse model assessed as increase in SOD-1 level at 1 mg/kg, ip administered once every other day measured after 7 days by IHC analysis. In kind it is functional, organism-based. Conditions: time 7.0 day. In outline:
as §4

Data set [20] has as its system Mus musculus. Kind of data set: Protection against colistin-induced nephrotoxicity in C57BL/6 mouse model assessed as appearance of compact cristae in mitochondria of kidney at 1 mg/kg, ip administered once every other day measured after 7 days by TEM analysis. Conditions: time 7.0 day. In kind it is functional, organism-based. A digest of the protocol:
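Male C57BL/6 mice, 7 weeks, given colistin 20 mg/kg sc daily for 7 days with peptide 1 mg/kg ip once every other day, n = 5 per group; kidney mitochondria examined by TEM.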

Data set [21] deals with Epithelial cell. As to the kind of experiment: Inhibition of H2O2-induced apoptosis in human tubular epithelial cells at 10 to 100 nM by Annexin V-FITC/PI staining based flow cytometry. In kind it is functional. Conditions: dose 10-100 nM. A digest of the protocol:
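hTECs exposed to H2O2 0.5 mM; annexin V-FITC/propidium iodide staining 15 min at room temperature in the dark, apoptosis and necrosis percentages by flow cytometry.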

Data set [22] concerns Epithelial cell. Kind of data set: Reversal of H2O2-induced p21 mRNA level in human tubular epithelial cells at 10 to 100 nM by qPCR analysis. It is filed as functional, cell-based. Conditions: dose 10-100 nM. Background: In qPCR the cycle at which signal appears reflects the starting amount.
Data set [23] has as its system Mus musculus. As to the kind of experiment: Protection against […] C57BL/6 mouse model assessed as reduction in tubular damage at 1 mg/kg, ip administered thrice a week prior to induction of bilateral ischemia-reperfusion injury measured after 6 days by IHC analysis. It is filed as functional, organism-based. Conditions: time 6.0 day.

Take `CC(=O)N[C@@H](CC1CCCCC1)C(=O)N[C@H]1CSSC[C@@H](C(=O)N[C@@H](CCCNC(=N)N)C(N)=O)NC(=O)[C@H](CC2CCCCC2)NC(=O)[C@H](CCCNC(=N)N)NC(=O)[C@H](CCCNC(=N)N)NC(=O)[C@H](CC2CCCCC2)NC(=O)[C@H](CC(C)C)NC(=O)[C@H](CCCNC(=N)N)NC(=O)[C@@H](NC(=O)[C@H](CC2CCCCC2)NC(=O)c2ccc3c(c2)C(=O)OC32c3ccc(N(C)C)cc3Oc3cc(N(C)C)ccc32)CSSC[C@@H](C(=O)N[C@@H](CCCNC(=N)N)C(N)=O)NC(=O)[C@H](CC2CCCCC2)NC(=O)[C@H](CCCNC(=N)N)NC(=O)[C@H](CCCNC(=N)N)NC(=O)[C@H](CC2CCCCC2)NC(=O)[C@H](CC(C)C)NC(=O)[C@H](CCCNC(=N)N)NC1=O` (I: Ac-[Cha]CRL[Cha]RR[Cha]CR-NH2 / II: 5TAMRA-[Cha]CRL[Cha]RR[Cha]CR-NH2; disulfide I:2-II:9, I:9-II:2): the Drug uptake in data set [1] is given as 53%; in data set [2], “Active”; in [3], “Active”; in data set [7] it was “Not Active”; in data set [8], “Not Active”; in data set [9], “Active”. Moreover, the Drug uptake result in data set [10] and in data set [11] was “Active” in each case. The result in the data set on HeLa [4], in the data set with Epithelial cell [12], in the data set with Mus musculus [15], in the data set with Mus musculus [16], in the data set on Mus musculus [17] and with Mus musculus [18] was Active. For the same compound, the result in the data set on Mus musculus [19], with Mus musculus [20], in the data set with Epithelial cell [22] and with Mus musculus [23] was Active. The Activity entry in the data set with HeLa [5], in the data set on HeLa [6], in the data set with Epithelial cell [13] and in the data set with Epithelial cell [14] was “Dose-Dependent Effect” each time. For the same compound, the inhibition result with Epithelial cell [21] is “Active”.

The record behind these values is ChEMBL document CHEMBL5634162, “Cyclohexylalanine-Containing α-Helical Amphipathic Peptide Targets Cardiolipin, Rescuing Mitochondrial Dysfunction in Kidney Injury” (J Med Chem, 2024).
